Tests used:
[1] = molecular target: T1, Human immunodeficiency virus type 1 integrase (Human immunodeficiency virus 1, UniProt Q7ZJM1); assay: (§1) Inhibitory activity against HIV-1 integrase
Summary of the method: (§2)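 Purified recombinant wild-type HIV-1 integrase, 200 nM final, preincubated with inhibitor for 30 min at 30 °C. Buffer: 25 mM MOPS pH 7.2, 7.5 mM MnCl2, 50 mM NaCl, 10% DMSO, 10% glycerol, BSA, DTT, 2-mercaptoethanol. Then 20 nM 5'-32P-labeled 21mer U5 duplex added for 60 min. Products run on denaturing 20% polyacrylamide gel and quantified by phosphorimager.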

[2] = molecular target: T1, Human immunodeficiency virus type 1 integrase; assay: as §1; summary of the method: as §2; remark: listed apart in the source
[3] = molecular target: T2, Human immunodeficiency virus type 1 protease (Human immunodeficiency virus 1, UniProt Q72874); assay: Inhibitory activity against HIV-1 protease
CCRF-CEM = assay: Inhibitory activity against HIV-1 infected CEM cells.; assay type: functional, cell-based; details: Homo sapiens
DNA topoisomerase 1 = molecular target: T3, DNA topoisomerase 1 (Homo sapiens, UniProt P11387); assay: Inhibitory activity against topoisomerase I.
T3 sequence (P11387 whole entry): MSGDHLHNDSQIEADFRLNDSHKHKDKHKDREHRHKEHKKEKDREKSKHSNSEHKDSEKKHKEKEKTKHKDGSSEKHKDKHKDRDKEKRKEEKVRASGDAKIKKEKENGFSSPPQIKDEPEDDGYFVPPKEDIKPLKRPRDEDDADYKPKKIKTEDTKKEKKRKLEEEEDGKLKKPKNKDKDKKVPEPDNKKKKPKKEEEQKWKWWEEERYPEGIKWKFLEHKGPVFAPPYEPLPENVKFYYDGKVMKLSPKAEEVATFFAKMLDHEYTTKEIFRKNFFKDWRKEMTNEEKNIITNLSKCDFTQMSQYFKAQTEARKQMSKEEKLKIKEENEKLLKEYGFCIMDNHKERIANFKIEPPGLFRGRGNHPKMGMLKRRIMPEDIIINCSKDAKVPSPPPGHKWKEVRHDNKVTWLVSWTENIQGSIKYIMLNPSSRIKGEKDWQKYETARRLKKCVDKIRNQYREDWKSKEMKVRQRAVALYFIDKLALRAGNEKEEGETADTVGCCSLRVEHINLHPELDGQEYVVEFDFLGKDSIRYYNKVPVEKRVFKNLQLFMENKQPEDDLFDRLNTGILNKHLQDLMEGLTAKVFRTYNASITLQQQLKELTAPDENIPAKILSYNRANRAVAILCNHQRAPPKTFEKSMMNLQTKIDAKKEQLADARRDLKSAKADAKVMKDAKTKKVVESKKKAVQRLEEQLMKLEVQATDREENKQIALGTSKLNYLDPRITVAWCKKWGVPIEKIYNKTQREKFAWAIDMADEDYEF
Summary of the method: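 Eukaryotic topoisomerase I on a duplex oligonucleotide with a single strong cleavage site, 3'-end labeled with α-[32P]cordycepin. Scored both for induction of cleavable complexes and for blocking camptothecin-induced complexes. Stopped with 0.5% SDS, proteinase K 60 min at 50 °C, denaturing 16% PAGE.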

[4] = test system: Feline immunodeficiency virus; assay: Inhibitory activity against feline was measured immunodeficiency virus (FIV) using 3'-processing (3'-proc) assay..; assay type: functional
Summary of the method: (§3)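 Recombinant FIV or SIV integrase, 600 nM final, preincubated 30 min at 30 °C with inhibitor in Mn2+/MOPS pH 7.2 buffer with 10% DMSO. 20 nM 5'-32P-labeled 21mer duplex added and incubated 60 min. The 3'-processed 19mer was resolved on denaturing 20% polyacrylamide gel and quantified by phosphorimager.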

[5] = molecular target: T4, Human immunodeficiency virus type 2 integrase (Human immunodeficiency virus 2, UniProt P89582); assay: Inhibitory activity against HIV-2 Integrase was measured using 3'-processing (3'-proc) assay.
T4 sequence (P89582 whole entry): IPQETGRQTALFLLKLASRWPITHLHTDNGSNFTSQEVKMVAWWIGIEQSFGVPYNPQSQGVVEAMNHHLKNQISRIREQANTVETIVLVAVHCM
Summary of the method: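 HIV-2 integrase, 200 nM final, preincubated 30 min at 30 °C with inhibitor in Mn2+/MOPS pH 7.2 buffer containing 10% DMSO. 3'-processing started with 20 nM 5'-32P-labeled 21mer duplex substrate and run 60 min more. Denaturing 20% PAGE, phosphorimager quantitation of the 19mer product.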

[6] = molecular target: T2, Human immunodeficiency virus type 1 protease; assay: Inhibitory activity against HIV-1 Protease.
[7] = test system: Simian immunodeficiency virus; assay: Inhibitory activity against simian was measured immunodeficiency virus (SIV) using 3'-processing (3'-proc); assay type: functional; summary of the method: as §3

T1 sequence (Q7ZJM1 whole entry): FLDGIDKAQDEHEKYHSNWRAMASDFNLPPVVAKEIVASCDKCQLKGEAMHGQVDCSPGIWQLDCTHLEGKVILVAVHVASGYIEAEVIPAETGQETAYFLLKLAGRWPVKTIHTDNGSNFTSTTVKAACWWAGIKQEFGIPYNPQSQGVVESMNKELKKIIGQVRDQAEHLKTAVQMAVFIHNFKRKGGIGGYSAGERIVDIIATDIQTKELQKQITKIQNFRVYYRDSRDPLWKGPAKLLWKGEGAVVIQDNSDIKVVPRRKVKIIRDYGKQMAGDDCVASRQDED

Structure (SMILES)	IC50 [1]	IC50 [2]	IC50 [3]	further results
O=C1C(O)=C(C(C2=C(O)C(=O)c3ccccc3C2=O)c2ccc(Cl)cc2)C(=O)c2ccccc21	> 100 µM	> 100 µM		
O=C1C(O)=C(C(C2=C(O)C(=O)c3ccccc3C2=O)c2ccc(Cl)cc2Cl)C(=O)c2ccccc21	40 µM	37 µM	24 µM	
O=c1c(C(c2ccc(C(c3c(O)oc4ccccc4c3=O)c3c(O)oc4ccccc4c3=O)cc2)c2c(O)oc3ccccc3c2=O)c(O)oc2ccccc12	0.8 µM	1.5 µM		IC50 (CCRF-CEM): 11.5 µM; IC50 (DNA topoisomerase 1): 10 µM; IC50 [4]: 2.2 µM; IC50 [5]: 1 µM; IC50 [6]: 1.7 µM; IC50 [7]: 2.3 µM
O=C1Oc2ccccc2C(O)C1Sc1c(O)oc2ccccc2c1=O (stereo unspecified)	100 µM	80 µM	21 µM	
CC(=O)Nc1ccc(C(C2=C(O)C(=O)c3ccccc3C2=O)C2=C(O)C(=O)c3ccccc3C2=O)cc1	78 µM	86 µM		
COc1ccc2c(O)c(S(=O)(=O)c3ccc(C)cc3)c(=O)oc2c1	> 100 µM	> 100 µM	> 100 µM	
CC(C1=C(O)C(=O)c2ccccc2C1=O)C1=C(O)C(=O)c2ccccc2C1=O	> 100 µM	> 100 µM		
O=C1C(O)=C(C(CCc2ccccc2)C2=C(O)C(=O)c3ccccc3C2=O)C(=O)c2ccccc21	90 µM	83 µM		
CCOc1ccc(C(C2=C(O)C(=O)c3ccccc3C2=O)C2=C(O)C(=O)c3ccccc3C2=O)cc1OC	> 100 µM	> 100 µM		
CC(=O)c1cccc(NC(=O)C(=O)c2c(O)oc3ccccc3c2=O)c1	> 100 µM	> 100 µM	> 100 µM	
O=C1Oc2ccccc2C(O)C1Cc1c(O)oc2ccccc2c1=O (stereo unspecified)	> 100 µM	> 100 µM	> 100 µM	
O=C1C(O)=C(C(C2=C(O)C(=O)c3ccccc3C2=O)c2ccc(Cl)c(Cl)c2)C(=O)c2ccccc21	52 µM	90 µM		
COc1ccc2c(O)c(S(=O)(=O)c3ccc(Cl)cc3)c(=O)oc2c1	> 100 µM	> 100 µM	> 100 µM	
O=c1oc2c(-c3ccccc3)cccc2c(O)c1-c1ccccc1	> 100 µM	> 100 µM	13 µM	
Cc1ccc(S(=O)(=O)N/N=C(/CCN2CCCC2)CC(c2ccccc2)c2c(O)oc3ccccc3c2=O)cc1 (stereo unspecified)	> 100 µM	> 100 µM	> 100 µM	
O=C(c1cccc([N+](=O)[O-])c1)c1c(O)oc2ccccc2c1=O	> 100 µM	> 100 µM	> 100 µM	
CC(C)c1cccc(C(C)C)c1NC(=O)C(=O)CC(=O)CC(c1ccccc1)c1c(O)oc2ccccc2c1=O (stereo unspecified)	> 100 µM	> 100 µM	31 µM	
O=c1c(C(c2ccc3c(c2)OCO3)c2c(O)oc3ccccc3c2=O)c(O)oc2ccccc12	18 µM	47 µM	30 µM	
O=c1oc2cccc(O)c2c(O)c1Cc1ccccc1	> 100 µM	> 100 µM	> 100 µM	
